Results on eleven compounds are retold here after ChEMBL document CHEMBL3875171, “[1,2]Oxazolo[5,4-e]isoindoles as promising tubulin polymerization inhibitors” (Eur J Med Chem, 2016).

A short description of series [1]: Cytotoxicity against human MCF7 cells assessed as growth inhibition after 72 hrs by MTS assay. It is filed as functional, cell-based. Particulars: MCF7, 72 h. In short, it runs like this:
(§1)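 Log-phase cells seeded at 4500 cells/50 µL and grown 24 h, then exposed 72 h to 0.01-100 µM compound; vehicle controls 0.01% DMSO. MTS read-out at 490 nm, expressed as % of DMSO-treated cells. Eight replicates per condition, at least three independent repeats; IC50 read graphically from dose-response curves.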

Series [2] can be described thus: Cytotoxicity against human M14 cells assessed as growth inhibition after 72 hrs by MTS assay. Particulars: M14, 72 h. It is filed as functional, cell-based. In short, it runs like this: as §1
Background: Formazan colour is commonly taken as a measure of viable cells.

Series [3] in a line: Cytotoxicity against human MDA-MB-231 cells assessed as growth inhibition after 72 hrs by MTS assay. It is filed as functional, cell-based. Particulars: MDA-MB-231, 72 h. In short, it runs like this:
as §1

Series [4] in a line: Cytotoxicity against human DU145 cells assessed as growth inhibition after 72 hrs by MTS assay. It is filed as functional, cell-based. Particulars: DU-145, 72 h. The gist of the method: as §1
A short description of series [5]: Cytotoxicity against human JR8 cells assessed as growth inhibition after 72 hrs by MTS assay. Format: functional, cell-based. Particulars: JR8, 72 h. In short, it runs like this:
as §1

Series [6] can be described thus: Cytotoxicity against human MP8 cells assessed as growth inhibition after 72 hrs by MTS assay. It is filed as functional, cell-based. Particulars: MP8, 72 h. The gist of the method:
as §1

Series [7] is described as follows: Cytotoxicity against human MCF10A cells assessed as growth inhibition after 72 hrs by MTS assay. Format: toxicity, cell-based, MCF-10A. In short, it runs like this: as §1
Series [8] is described as follows: Cytotoxicity against human WI38 cells assessed as growth inhibition after 72 hrs by MTS assay. Format: toxicity, cell-based, WI-38. The gist of the method: as §1
A short description of series [9]: Cytotoxicity against human PC3 cells assessed as growth inhibition after 72 hrs by MTS assay. Format: functional, cell-based. Particulars: PC-3, 72 h. In short, it runs like this: as §1
The nature of series [10]: Cytotoxicity against human STO cells assessed as growth inhibition after 72 hrs by MTS assay. Format: functional, cell-based. In short, it runs like this: as §1

With `COc1cc(Cn2cc3c(c2)-c2oncc2CC3)cc(OC)c1OC`, the IC50 worked out at 0.92 µM in series [1]; 0.89 µM in series [2]; 0.75 µM in series [3]; 0.99 µM in series [4]; 0.63 µM in series [5]; 0.73 µM in [6]. For the same compound, the results for the IC50 in [9] and in [10] were 0.87 µM and 0.62 µM, respectively. The IC50 at 72 h in series [7] and in series [8] was above 100 µM throughout.
For the compound `Cc1c2c(cn1C)CCc1cnoc1-2`, the IC50 in series [1], in series [2], in [3], in [4], in series [5] and in [6] was above 100 µM in each case. For the same compound, the IC50 in [9] and in series [10] was above 100 µM each time.
With `Cc1c2c(cn1Cc1ccccc1)CCc1cnoc1-2`, the IC50 in series [1], in series [2], in series [3], in [4], in series [5] and in series [6] was above 100 µM each time. Further, the IC50 in series [9] and in [10] was above 100 µM in each case.
On to `Cn1cc2c(c1)-c1oncc1CC2`, for which the IC50 in [1] was determined as 86.6 µM; in series [2] it was 65.8 µM; in series [3] it was 55.4 µM; in [4], 69.3 µM; in [5], 58.4 µM; in [6], 26.7 µM. Also, the IC50 in [9] was found to be 77.1 µM; in [10], 28.1 µM.
For `CCOC(=O)c1c2c(c(C)n1C)-c1oncc1CC2`, the half-maximal inhibitory concentration (IC50) in series [1], in [2], in series [3], in series [4], in series [5] and in series [6] was above 100 µM throughout. In addition, the IC50 in [9] and in [10] was above 100 µM each time.
On to `COc1ccc(-n2cc3c(c2)-c2oncc2CC3)cc1`, for which the IC50 in series [1] came to 79.6 µM; in series [2] it was 58.5 µM; in series [3], 57.5 µM; in [4], 81.1 µM; in [5], 61.6 µM; in [6], 21.2 µM. Further, the results for the IC50 in series [9] and in series [10] were 79.9 µM and 25.5 µM, respectively.
Take `CCOC(=O)c1c2c(c(C)n1Cc1ccc(OC)cc1)-c1oncc1CC2`: the IC50 in [1], in series [2], in [3], in series [4], in series [5] and in [6] was above 100 µM each time. Moreover, the IC50 in [9] and in series [10] was above 100 µM each time.
As to `c1ccc(-n2cc3c(c2)-c2oncc2CC3)cc1`, the IC50 in series [1] was determined as 81.2 µM; in [2], 63.4 µM; in series [3], 68.4 µM; in series [4], 76.4 µM; in [5] it was 59.6 µM; in series [6], 25.3 µM. In addition, the values for the IC50 in series [9] and in [10] were 70.5 µM and 29.5 µM, respectively.
Turning to `Cc1ccc(Cn2cc3c(c2)-c2oncc2CC3)cc1`, the IC50 in series [1], in [2], in series [3], in [4], in series [5] and in series [6] was above 100 µM throughout. In addition, the IC50 in series [9] and in series [10] was above 100 µM in each case.
`CCOC(=O)c1c2c(c(C)n1Cc1ccccc1)-c1oncc1CC2`: the IC50 in series [1], in series [2], in series [3], in [4], in series [5] and in [6] was above 100 µM throughout. The IC50 in series [9] and in series [10] was above 100 µM throughout.
Consider `COc1cccc(Cn2cc3c(c2)-c2oncc2CC3)c1OC`, for which the IC50 in series [1], in series [2], in series [3], in [4], in [5] and in series [6] was above 100 µM in each case. Also, the IC50 in [9] and in series [10] was above 100 µM throughout.

The term IC50 denotes the concentration at which inhibition is half-maximal.
